# ChEMBL document CHEMBL4304748, “Design, Synthesis, and Biological Evaluation of a New Series of Carvedilol Derivatives That Protect Sensory Hair Cells from Aminoglycoside-Induced Damage by Blocking the Mechanoelectrical Transducer Channel” (J Med Chem, 2019)
# Activity calls are given as the source filed them. No cut-off for these calls is given here.
# Columns and labels:
# Staphylococcus aureus [1] = test: Effect on gentamycin-induced antibacterial activity against Staphylococcus aureus at 2.2 uM incubated for 16 to 20 hrs by BacTiter-Glo assay; type: ADME, organism-based; settings: in vivo
# Danio rerio [2] = species: Danio rerio; test: Otoprotective activity against gentamicin-induced neuromast hair cell death in 4 days post fertilized AB zebrafish larvae assessed as increase in hair cell survival incubated for 6 hrs by inverted microscopic method; type: functional, organism-based
# [3] = Cytotoxicity in CD-1 mouse cochlea assessed as disruption of hair bundle morphology in outer hair cell at 20 uM in presence of gentamicin after 48 hrs by confocal microscopic analysis; type: toxicity, tissue-based
# How it was run: (§1)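 Mouse cochlear cultures exposed for 48 h to compound, either alone or with 5 μM gentamicin. Controls received 0.5% DMSO, or 5 μM gentamicin + 0.5% DMSO. Hair cell survival counted in a 300 μm segment of the mid-basal region. Confocal imaging used to assess IHC and OHC stereociliary bundle morphology.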
# Staphylococcus aureus [4] = test: Effect on gentamycin-induced antibacterial activity against Staphylococcus aureus at 11 uM incubated for 16 to 20 hrs by BacTiter-Glo assay; type: ADME, organism-based; settings: in vivo
# [5] = Binding affinity to MET in CD-1 mouse cochlear outer hair cells measured at -84 mV membrane potential by patch clamp assay
# How it was run: (§2)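 MET currents recorded from OHCs before and during extracellular superfusion of compound at 1, 3 and 10 μM, over membrane potentials from -164 to +96 mV. Currents normalized to the peak control current at +96 mV for each cell. Dose–response curves built at each membrane potential and fitted with eq 1 to give K_D and Hill coefficient.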
# Mus musculus [6] = species: Mus musculus; settings: CD-1, 10 uM
# [7] = Cytotoxicity in CD-1 mouse cochlea assessed as induction of cell death in outer hair cell at >=30 uM after 48 hrs by confocal microscopic analysis; type: toxicity, tissue-based; how it was run: as §1
# Mus musculus [8] = species: Mus musculus; test: Inhibition of MET channel in CD-1 mouse cochlea outer hair cells assessed as reduction in GTTR uptake at 100 uM preincubated for 5 mins followed by GTTR addition and measured after 24 mins by microscopic method
# How it was run: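 Mouse cochlear cultures pre-incubated 5 min with 100 μM compound or 1% DMSO, then 0.2 μM gentamicin Texas Red (GTTR) added. GTTR fluorescence intensity measured in first-row OHCs, with 10 cells analysed from each of three separate experiments (N = 30).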
# Mus musculus [9] = species: Mus musculus; settings: CD-1, 10 uM; remark: listed apart in the source
# Mus musculus [10] = species: Mus musculus; test: Inhibition of MET in CD-1 mouse cochlear outer hair cells assessed as reduction in MET currents at 1 to 10 uM measured at -164 mV membrane potential by patch clamp assay; how it was run: as §2
# [11] = Cytotoxicity in CD-1 mouse cochlea assessed as disruption of hair bundle morphology in outer hair cell at 20 uM after 48 hrs by confocal microscopic analysis; type: toxicity, tissue-based; how it was run: as §1
# Mus musculus [12] = species: Mus musculus; settings: CD-1, 10 uM; remark: listed apart in the source
# Pseudomonas aeruginosa [13] = test: Effect on gentamycin-induced antibacterial activity against Pseudomonas aeruginosa at 2.2 uM incubated for 16 to 20 hrs by BacTiter-Glo assay; type: ADME, organism-based; settings: in vivo
# [14] = Toxicity in 3 days post fertilized AB zebrafish larvae assessed as effect on blood circulation at 100 uM incubated for 48 hrs by inverted microscopic method; design: species or system Danio rerio; settings: in vivo
# How it was run: (§3)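 Zebrafish larvae at 3 dpf treated with compound at 30 or 100 μM for 48 h in three trials. Larvae scored for survival and for circulation, then startled and assayed for movement.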
# Klebsiella pneumoniae [15] = test: Effect on gentamycin-induced antibacterial activity against Klebsiella pneumoniae at 11 uM incubated for 16 to 20 hrs by BacTiter-Glo assay; type: ADME, organism-based; settings: in vivo
# Mus musculus [16] = species: Mus musculus; settings: CD-1, 1 to 10 uM
# Mus musculus [17] = species: Mus musculus; test: Inhibition of MET channel in CD-1 mouse cochlea outer hair bundles assessed as time constant of inward current decline at 1 uM at holding potential of […] by patch clamp assay
# How it was run: (§4)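 MET channels opened by steps from a holding potential of -84 mV, with 1 or 3 μM compound superfused. Currents averaged from 10 repetitions. The current decline was fitted with single exponentials to give time constants, and drug entry rates into hair cells were calculated from these.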
# [18] = Toxicity in 3 days post fertilized AB zebrafish larvae assessed as effect on larval movement at 100 uM incubated for 48 hrs; design: species or system Danio rerio; settings: in vivo; how it was run: as §3
# [19] = Cytotoxicity in CD-1 mouse cochlea assessed as disruption of hair bundle morphology in inner hair cell at 20 uM in presence of gentamicin after 48 hrs by confocal microscopic analysis; type: toxicity, tissue-based; how it was run: as §1
# [20] = Cytotoxicity in CD-1 mouse cochlea assessed as induction of cell damage in inner hair cell at 20 uM in presence of gentamicin after 48 hrs by confocal microscopic analysis; type: toxicity, tissue-based; how it was run: as §1
# [21] = Toxicity in 3 days post fertilized AB zebrafish larvae assessed as reduction in larvae survival at 30 uM incubated for 48 hrs; design: species or system Danio rerio; settings: in vivo; how it was run: as §3
# [22] = Cytotoxicity against CD-1 mouse cochlea assessed as induction of cell death in outer hair cell at >=30 uM after 48 hrs in presence of gentamicin by confocal microscopic analysis; type: toxicity, tissue-based; how it was run: as §1
# Mus musculus [23] = species: Mus musculus; settings: CD-1, 1 to 10 uM; remark: listed apart in the source
# [24] = Cytotoxicity in CD-1 mouse cochlea assessed as induction of cell death in inner hair cell at >=30 uM in presence of gentamicin after 48 hrs by confocal microscopic analysis; type: toxicity, tissue-based; how it was run: as §1
# [25] = (§5) Otoprotective activity against gentamicin-induced outer hair cell death in CD-1 mouse cochlea at 20 uM after 48 hrs by TRITC-phalloidin staining-based microscopic analysis relative to control; type: functional
# How it was run: (§6)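 Mouse cochlear cultures coincubated for 48 h with 5 μM gentamicin plus compound (5, 10 or 20 μM). OHCs counted in a 300 μm long segment of the mid-basal cochlea. Counts compared with 0.5% DMSO control and with gentamicin + 0.5% DMSO cultures.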
# [26] = Toxicity in 3 days post fertilized AB zebrafish larvae assessed as effect on blood circulation at 30 uM incubated for 48 hrs by inverted microscopic method; design: species or system Danio rerio; settings: in vivo; how it was run: as §3
# [27] = Binding affinity to MET in CD-1 mouse cochlear outer hair cells measured at -164 mV membrane potential by patch clamp assay; how it was run: as §2
# [28] = Cytotoxicity in CD-1 mouse cochlea assessed as induction of cell death in inner hair cell at >=30 uM after 48 hrs by confocal microscopic analysis; type: toxicity, tissue-based; how it was run: as §1
# Pseudomonas aeruginosa [29] = test: Effect on gentamycin-induced antibacterial activity against Pseudomonas aeruginosa at 11 uM incubated for 16 to 20 hrs by BacTiter-Glo assay; type: ADME, organism-based; settings: in vivo
# [30] = Toxicity in 3 days post fertilized AB zebrafish larvae assessed as reduction in larvae survival at 100 uM incubated for 48 hrs; design: species or system Danio rerio; settings: in vivo; how it was run: as §3
# Mus musculus [31] = species: Mus musculus; test: Inhibition of MET channel in CD-1 mouse outer hair bundles assessed as time constant of inward current decline at 3 uM at holding potential of […] by patch clamp assay; how it was run: as §4
# [32] = Binding affinity to MET in CD-1 mouse cochlear outer hair cells measured at +96 mV membrane potential by patch clamp assay; how it was run: as §2
# [33] = (§7) Otoprotective activity against gentamicin-induced outer hair cell death in CD-1 mouse cochlea at 10 uM after 48 hrs by TRITC-phalloidin staining-based microscopic analysis relative to control; type: functional; how it was run: as §6
# [34] = Binding affinity to MET in CD-1 mouse cochlear outer hair cells measured at +16 mV membrane potential by patch clamp assay; how it was run: as §2
# [35] = Cytotoxicity in CD-1 mouse cochlea assessed as disruption of hair bundle morphology in inner hair cell at 20 uM after 48 hrs by confocal microscopic analysis; type: toxicity, tissue-based; how it was run: as §1
# Danio rerio [36] = species: Danio rerio; test: Otoprotective activity against neomycin-induced neuromast hair cell death in 4 days post fertilized AB zebrafish larvae assessed as increase in hair cell survival incubated for 1 hr by inverted microscopic method; type: functional, organism-based
# [37] = Cytotoxicity in CD-1 mouse cochlea assessed as induction of cell death in outer hair cell at 10 to 20 uM after 48 hrs by confocal microscopic analysis; type: toxicity, tissue-based; how it was run: as §1
# [38] = Cytotoxicity in CD-1 mouse cochlea assessed as induction of cell damage in inner hair cell at 20 uM after 48 hrs by confocal microscopic analysis; type: toxicity, tissue-based; how it was run: as §1
# [39] = (§8) Otoprotective activity against gentamicin-induced outer hair cell death in CD-1 mouse cochlea at 5 uM after 48 hrs by TRITC-phalloidin staining-based microscopic analysis relative to control; type: functional; how it was run: as §6
# Klebsiella pneumoniae [40] = test: Effect on gentamycin-induced antibacterial activity against Klebsiella pneumoniae at 2.2 uM incubated for 16 to 20 hrs by BacTiter-Glo assay; type: ADME, organism-based; settings: in vivo
# [41] = Binding affinity to MET in CD-1 mouse cochlea outer hair cells measured at -104 mV membrane potential by patch clamp assay
# How it was run: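 MET currents recorded from outer hair cells of mouse cochlear cultures before and during extracellular superfusion of compound at 1, 3 and 10 μM. Membrane potentials stepped from -164 to +96 mV. Currents normalized to the peak control current at +96 mV for each cell. Dose–response curves at each potential fitted with eq 1 to give KD and Hill coefficient.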
# Mus musculus [42] = species: Mus musculus; test: Inhibition of MET in CD-1 mouse cochlea outer hair cells assessed as blockade of MET currents at 10 uM measured at -160 mV to +80 mV membrane potential by patch clamp assay relative to control
# How it was run: (§9)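 OHC MET currents recorded before and during exposure to 10 μM compound. Fractional block taken as the current during exposure relative to the control current at each membrane potential.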
# Mus musculus [43] = species: Mus musculus; test: Inhibition of MET in CD-1 mouse cochlea outer hair cells assessed as blockade of MET currents at 10 uM measured at -164 mV membrane potential by patch clamp assay relative to control; how it was run: as §9
# Mus musculus [44] = species: Mus musculus; test: as §5; type: functional; how it was run: as §6
# Mus musculus [45] = species: Mus musculus; test: as §7; type: functional; how it was run: as §6
# Mus musculus [46] = species: Mus musculus; test: as §8; type: functional; how it was run: as §6
# [47] = Cytotoxicity against CD-1 mouse cochlea assessed as induction of cell damage at 20 uM in presence of gentamicin after 48 hrs by confocal microscopic analysis; type: toxicity, tissue-based
# How it was run: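 Mouse cochlear cultures exposed 48 h to 5 μM gentamicin plus 20 μM compound, with 0.5% DMSO and gentamicin-only controls. Hair cells and bundle morphology imaged, including confocal imaging of IHC stereociliary bundles. OHC survival counted in a 300 μm segment of the mid-basal region.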
# Mus musculus [48] = species: Mus musculus; test: Inhibition of MET in CD-1 mouse cochlea outer hair cells assessed as reduction in MET currents at 10 uM measured at -160 mV to +80 mV membrane potential by patch clamp assay; how it was run: as §9
smiles,measurement,setting,value
COc1ccccc1OCCNCC(O)COc1cccc2[nH]c3ccccc3c12 (configuration not stated) [CARVEDILOL],Activity,Staphylococcus aureus [1],Non-Toxic
same,EC50,Danio rerio [2],11000 nM
same,Activity,[3],Toxic
same,Activity,Staphylococcus aureus [4],Non-Toxic
same,Kd,[5],2000 nM
same,inhibition,Mus musculus [6],Active
same,Activity,[7],Toxic
same,inhibition,Mus musculus [8],Active
same,inhibition,Mus musculus [9],Active
same,inhibition,Mus musculus [10],inactive
same,Activity,[11],Toxic
same,inhibition,Mus musculus [12],Active
same,Activity,Pseudomonas aeruginosa [13],Non-Toxic
same,Activity,[14],Toxic
same,Activity,Klebsiella pneumoniae [15],Non-Toxic
same,inhibition,Mus musculus [16],inactive
same,TIME,Mus musculus [17],5e-06 h
same,Activity,[18],Toxic
same,Activity,[19],Toxic
same,Activity,[20],Toxic
same,Activity,[21],Non-Toxic
same,Activity,[22],Toxic
same,inhibition,Mus musculus [23],Active
same,Activity,[24],Toxic
same,Activity,[25],100%
same,Activity,[26],Non-Toxic
same,Kd,[27],6300 nM
same,Activity,[28],Toxic
same,Activity,Pseudomonas aeruginosa [29],Non-Toxic
same,Activity,[30],Toxic
same,TIME,Mus musculus [31],2.67e-06 h
same,Kd,[32],1500 nM
same,Activity,[33],100%
same,Kd,[34],100 nM
same,Activity,[35],Toxic
same,EC50,Danio rerio [36],2470 nM
same,Activity,[37],Non-Toxic
same,Activity,[38],Toxic
same,Activity,[39],54%
same,Activity,Klebsiella pneumoniae [40],Non-Toxic
COc1cc2c3cc1Oc1cc(ccc1O)C[C@@H]1c4c(cc(OC)c(O)c4Oc4ccc(cc4)C[C@@H]3N(C)CC2)CC[N+]1(C)C [TUBOCURARINE],Kd,[41],2200 nM
COc1ccccc1OCCN(CCOc1ccccc1OC)CC(O)COc1cccc2[nH]c3ccccc3c12 (configuration not stated),inhibition,Mus musculus [42],40%
same,inhibition,Mus musculus [43],Active
same,Activity,Mus musculus [44],Active
same,Activity,Mus musculus [45],inactive
same,Activity,Mus musculus [46],inactive
Cn1cc(C(F)(F)F)nc1-c1ccc(OCC(O)CNCCOc2ccc(O)c(C(N)=O)c2)cc1 (configuration not stated),Activity,Mus musculus [44],inactive
OC(CNCCc1ccccc1)Cn1c2ccccc2c2ccccc21 (configuration not stated),Activity,Mus musculus [44],inactive
same,Activity,[47],Toxic
COc1ccccc1OCCN(CCN1CCOCC1)CC(O)COc1cccc2[nH]c3ccccc3c12 (configuration not stated),Activity,Mus musculus [44],Active
same,inhibition,Mus musculus [48],Active
same,Activity,Mus musculus [46],inactive
COc1ccccc1OCCNCC(O)COc1ccc2c(c1)[nH]c1ccccc12 (configuration not stated),Activity,Mus musculus [44],inactive
same,Activity,[47],Toxic
CC(C)NCC(O)COc1cccc2ccccc12 (configuration not stated),Activity,Mus musculus [44],inactive
COc1ccccc1OCCCCCCOc1cccc2[nH]c3ccccc3c12,Activity,Mus musculus [44],inactive
same,Activity,[47],Toxic
